Measurements reported in EPA's CvTdb concentration-time database.

Columns and labels:
human [1] = assay: concentration in expired air after dosing; negative times count back from the end of exposure; conditions: dosed: dichloromethane, inhalation, duration: 6 hr, male
In short: (§1)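 Points were largely digitised from plot screenshots with WebPlotDigitizer or otherwise copied from tables, and they remain in the units each source reported. They come from published in vivo toxicokinetic studies and two structured collections. Sampling and analytical methods follow each source and were often not reported.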

human [2] = assay: concentration in blood after dosing; negative times count back from the end of exposure; conditions: inhalation, duration: 4 hr
In short: as §1

rat [3] = assay: concentration in expired air after dosing; conditions: dosed: hexachloroethane, 53.3 ppm, inhalation, duration: 6 hr
rat [4] = assay: concentration in expired air after dosing; conditions: dosed: hexachloroethane, 53.3 ppm, inhalation, duration: 6 hr; remark: listed apart in the source
rat [5] = assay: concentration in blood after dosing; negative times count back from the end of exposure; conditions: inhalation
dog = assay: concentration in blood after dosing; negative times count back from the end of exposure; conditions: dosed: tetrachloroethylene, inhalation, duration: 4 hr, male, beagle
In short: as §1

[C-]#[O+] [carbon monoxide]
concentration in expired air [ppm], human [1]
Conditions	100 ppm	350 ppm
0.083 h	17.1	34.6
0.25 h	16.2	32.5
0.5 h	15.8	32.6
1 h	15.7	33.3
1.5 h	14.9	32.3
2 h	14.6	30.9
3 h	11.8	26.8
4 h	10.8	25.1
6 h	10	21.2
8 h	9.1	16.9
16 h	6.8	11.8
24 h	4.3	5.6

concentration in expired air [ppm], human [1], during exposure
Conditions	-36 s	-6 h	-5.75 h	-5.5 h	-5 h	-4.5 h	-4 h	-3 h	-2 h	-1 h
100 ppm	16.8	3.8	5.3	5.8	7	8.1	9	10.7	13.1	15.3
350 ppm	36.1	4.2	6.5	7.6	10.5	13.3	16.1	20.9	25.9	31.1

CCO [ethanol]
concentration in blood [ng/mL], human [2], dosed: ethanol
Conditions	female	male
0.4897 h, 125 ppm	60	62.3
0.4897 h, 250 ppm	–	101
0.4897 h, 450 ppm	158	201
0.4966 h, 750 ppm	299	227
0.4966 h, 1000 ppm	571	267
0.9954 h, 250 ppm	74.2	67.1
1.002 h, 125 ppm	42.9	40.8
1.002 h, 450 ppm	101	112
1.002 h, 750 ppm	153	94
1.002 h, 1000 ppm	248	142

concentration in blood [ng/mL], human [2], dosed: ethanol, during exposure
Conditions	-33 s	-8 s	-4 h	-3.002 h	-2.995 h	-1.007 h	-1 h
125 ppm, female	–	179	35.6	165	–	–	158
125 ppm, male	–	196	36.9	165	–	–	196
250 ppm, female	451	–	78.9	374	–	445	–
250 ppm, male	–	–	42.9	468	–	457	–
450 ppm, female	1000	–	52.4	851	–	–	1000
450 ppm, male	1090	–	–	851	–	–	905
750 ppm, female	–	1620	65.5	–	1430	–	1860
750 ppm, male	–	2060	–	–	1770	–	1510
1000 ppm, female	2640	–	133	–	2300	–	2510
1000 ppm, male	2920	–	–	–	2810	–	2360

ClC(Cl)(Cl)C(Cl)(Cl)Cl [hexachloroethane]
concentration in expired air [ng/mL]
Conditions	rat [3]	rat [4]
0.2509 h	–	96.3
0.7326 h	–	55.5
0.8034 h	73.1	–
0.9876 h	51.1	48.8
1.498 h	–	49.2
1.653 h	36.3	–
1.979 h	26.3	–
2.489 h	24.2	27.8
2.985 h	–	19.8
3.509 h	17.9	–
4.983 h	10.9	15.7
5.975 h	–	15.4
5.989 h	10.1	–
7.236 h	9.9	–
7.986 h	8.23	7.51
8.978 h	7.36	6.78
9.998 h	6.12	5.85
29.5 min	79.4	–

CCCCCC [n-hexane]
rat [5], dosed: n-hexane, 3000 ppm, duration: 6 hr
Conditions	concentration in blood [ng/mL]
0.4718 h	2220
0.9831 h	1920
1.99 h	1370
4.003 h	65.6
5.974 h	42.2
7.994 h	59.3
29 s	8420

rat [5], dosed: n-hexane, 3000 ppm, duration: 6 hr, during exposure
Conditions	concentration in blood [ng/mL]
-6 h	20.3
-5.509 h	7900
-5.025 h	8530
-4.008 h	9820
-3.002 h	9010
-2.005 h	9720

CCCCCCCCC [nonane]
rat [5], dosed: nonane, duration: 4 hr
Conditions	concentration in blood [µg/g]
-83 s, 100 ppm, Fischer-344, during exposure	0.892
-71 s, 500 ppm, Fischer-344, during exposure	4.34
-56 s, 1000 ppm, Fischer-344, during exposure	16.8
-3.501 h, 500 ppm, Fischer-344, during exposure	2.02
-3.496 h, 1000 ppm, Fischer-344, during exposure	7.04
-3.494 h, 100 ppm, Fischer-344, during exposure	0.434
-3.003 h, 100 ppm, Fischer-344, during exposure	0.523
-2.994 h, 1000 ppm, Fischer-344, during exposure	6.96
-2.988 h, 500 ppm, Fischer-344, during exposure	2.21
-2.014 h, 1000 ppm, Fischer-344, during exposure	15.4
-2.009 h, 100 ppm, Fischer-344, during exposure	0.518
-2.007 h, 500 ppm, Fischer-344, during exposure	3.72
-1.02 h, 1000 ppm, Fischer-344, during exposure	17.2
-1.016 h, 100 ppm, Fischer-344, during exposure	0.672
-1.013 h, 500 ppm, Fischer-344, during exposure	3.57
0.1362 h, 1000 ppm, Fischer-344	11
0.1413 h, 100 ppm, Fischer-344	0.367
0.1425 h, 500 ppm, Fischer-344	2.81
0.2276 h, 100 ppm, Fischer-344	0.309
0.2331 h, 1000 ppm, Fischer-344	9.37
0.2405 h, 500 ppm, Fischer-344	1.93
0.4818 h, 1000 ppm, Fischer-344	5.11
0.4859 h, 100 ppm, Fischer-344	0.209
0.4867 h, 500 ppm, Fischer-344	1.77
0.9803 h, 500 ppm, Fischer-344	1.17
0.9804 h, 100 ppm, Fischer-344	0.115
0.9849 h, 1000 ppm, Fischer-344	4.34
1.969 h, 100 ppm, Fischer-344	0.0382
1.99 h, 500 ppm, Fischer-344	0.41
1.992 h, 1000 ppm, Fischer-344	2.37
2.984 h, 500 ppm, Fischer-344	0.368
2.985 h, 100 ppm, Fischer-344	0.0308
2.999 h, 1000 ppm, Fischer-344	1.47
3.992 h, 100 ppm, Fischer-344	0.0196
3.997 h, 1000 ppm, Fischer-344	0.691
4.002 h, 500 ppm, Fischer-344	0.255
198 s, 100 ppm, Fischer-344	0.432
217 s, 1000 ppm, Fischer-344	13.7
239 s, 500 ppm, Fischer-344	3.73

ClC(Cl)=C(Cl)Cl [tetrachloroethylene]
dog
Conditions	concentration in blood [ng/mL]
2.446 h, 142 ppm	696
2.79 h, 72 ppm	345
18.14 h, 72 ppm	371
18.34 h, 142 ppm	848
42.06 h, 72 ppm	352
42.32 h, 142 ppm	798
67.19 h, 72 ppm	315
67.21 h, 142 ppm	681
91.19 h, 72 ppm	262
92.53 h, 142 ppm	603
139.29 h, 72 ppm	166
139.47 h, 142 ppm	405
163.11 h, 72 ppm	135
163.12 h, 142 ppm	314

dog, during exposure
Conditions	concentration in blood [ng/mL]
-227 s, 72 ppm	200
-0.3342 h, 142 ppm	516

human [2], dosed: tetrachloroethylene, 144 ppm, male
Conditions	concentration in blood [ng/mL]
2.478 h	601
18.43 h	752
42.35 h	705
67.23 h	618
92.18 h	515
139.2 h	334
163.09 h	271

Conditions	concentration in blood [ng/mL]
human [2], -0.3835 h, dosed: tetrachloroethylene, 144 ppm, male, during exposure	484
